According to ChEMBL document CHEMBL1136692, “Pharmacokinetic optimization of 3-amino-6-chloropyrazinone acetamide thrombin inhibitors. Implementation of P3 pyridine N-oxides to deliver an orally bioavailable series containing P1 N-benzylamides” (Bioorg Med Chem Lett, 2003):

Legend:
[1] = Partition coefficient (logP) of the compound; assay type: physicochemical; settings: octanol/water
[2] = Maximum plasma concentration (Cmax) in dog at a dose of 1 mg/kg; assay type: ADME, organism-based, Canis lupus familiaris; set-up: dose 1 mg/kg
Procedure, shortened: (§1)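 Dog pharmacokinetics after oral dosing at 1 mg/kg, or at 0.7 or 0.5 mg/kg where footnoted. Cmax (µM) and oral half-life (h) from plasma levels.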

[3] = t1/2 in dog; assay type: ADME, organism-based, Canis lupus familiaris; settings: in vivo; procedure, shortened: as §1
[4] = organism: Homo sapiens; experiment: Human microsome stabilities are reported as the ratio of the % remaining after a 1 hr incubation versus the internal standard thrombin inhibitor; assay type: functional; set-up: unit not given here
[5] = target: Prothrombin (Homo sapiens, UniProt P00734); experiment: Inhibitory activity against human thrombin
[6] = organism: Homo sapiens; experiment: Concentration required to double the activated partial thromboplastin time (aPPT) in human plasma; assay type: functional, cell-free
Procedure, shortened: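 Anticoagulant assay in human plasma. The value is the concentration of inhibitor that doubles the activated partial thromboplastin time (2×aPTT).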

[7] = Maximum plasma concentration (Cmax) in dog at a dose of […] mg/kg; assay type: ADME, organism-based, Canis lupus familiaris
[8] = Plasma clearance (pharmacokinetic parameter) in dog was determined; assay type: ADME, organism-based, Canis lupus familiaris; settings: read-out: Clp
Procedure, shortened: (§2)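 Dog pharmacokinetics. Parameters are plasma clearance (mL/min/kg), volume of distribution (L/kg), iv half-life (h) and oral bioavailability F (%).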

[9] = Oral bioavailability in dog; assay type: ADME, organism-based, Canis lupus familiaris; settings: in vivo; procedure, shortened: as §2
[10] = Compound was tested for percent protein binding (PB) in dog; assay type: ADME, organism-based, Canis lupus familiaris; settings: read-out: PB (converted)
Procedure, shortened: (§3)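 Plasma protein binding given as percent free drug, measured in dog plasma and in human plasma.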

[11] = Compound was tested for percent protein binding (PB) in human; assay type: ADME; settings: read-out: PB (converted); procedure, shortened: as §3
[12] = Half life period after intravenous administration in dog; assay type: ADME, organism-based, Canis lupus familiaris; settings: in vivo; procedure, shortened: as §2
[13] = Vd in dog; assay type: ADME, organism-based, Canis lupus familiaris; settings: in vivo; procedure, shortened: as §2
[14] = Vd (10 mg/kg) was determined in rat (in vivo); assay type: ADME, organism-based
Procedure, shortened: (§4)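 Plasma clearance and volume of distribution determined at a species-specific dose: 1 mg/kg for dog, 10 mg/kg for rat, 5 mg/kg for rhesus.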

[15] = Half life period after intravenous administration (10 mg/kg) was determined in rat (in vivo); assay type: ADME, organism-based
[16] = Maximum plasma concentration (Cmax) in rhesus monkey(in vivo) at a dose of 5 mg/kg; assay type: ADME, organism-based; set-up: dose 5 mg/kg; settings: cercopithecidae
Procedure, shortened: (§5)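 Maximum plasma concentration in rat (10 mg/kg) and in rhesus (5 mg/kg), each measured at the dose stated for its species.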

[17] = Vd (1 mg/kg) was determined in dog (in vivo); assay type: ADME, organism-based, Canis lupus familiaris; procedure, shortened: as §4
[18] = Vd (5 mg/kg) was determined in rhesus (in vivo); assay type: ADME, organism-based, Macaca mulatta; settings: rhesus monkey; procedure, shortened: as §4
[19] = Plasma clearance (pharmacokinetic parameter) in rhesus (in vivo) at a dose of 5 mg/kg; assay type: ADME, organism-based, Macaca mulatta; set-up: dose 5 mg/kg; settings: rhesus monkey, read-out: Clp; procedure, shortened: as §4
[20] = system: Rattus norvegicus; experiment: Thrombin time of occlusion after intravenous administration in rat model of FeCl3-induced carotid thrombosis; assay type: functional
[21] = Oral bioavailability (10 mg/kg) was determined in rat; assay type: ADME, organism-based; settings: in vivo
[22] = Oral bioavailability (5 mg/kg) was determined in rhesus; settings: Macaca mulatta, rhesus monkey, in vivo
[23] = Maximum plasma concentration (Cmax) in rat (in vivo) at a dose of 10 mg/kg; assay type: ADME, organism-based; set-up: dose 10 mg/kg; procedure, shortened: as §5
[24] = Plasma clearance (pharmacokinetic parameter) in rat (in vivo) at a dose of 10 mg/kg; assay type: ADME, organism-based; set-up: dose 10 mg/kg; settings: read-out: Clp; procedure, shortened: as §4
[25] = system: Rattus norvegicus; experiment: […] activated partial thromboplastin time(APPT) after intravenous administration in rat model of FeCl3-induced carotid thrombosis; assay type: functional
[26] = Half life period after intravenous administration (1 mg/kg) was determined in dog (in vivo); assay type: ADME, organism-based, Canis lupus familiaris
[27] = Plasma clearance (pharmacokinetic parameter) in dog (in vivo) at a dose of 1 mg/kg; assay type: ADME, organism-based, Canis lupus familiaris; set-up: dose 1 mg/kg; settings: read-out: Clp; procedure, shortened: as §4
[28] = Half life period after intravenous administration (5 mg/kg) was determined in rhesus (in vivo); assay type: ADME, organism-based, Macaca mulatta; settings: rhesus monkey
[29] = Oral bioavailability (1 mg/kg) was determined in dog; settings: in vivo
[30] = Maximum plasma concentration (Cmax) in dog (in vivo) at a dose of 1 mg/kg; assay type: ADME, organism-based, Canis lupus familiaris; set-up: dose 1 mg/kg; procedure, shortened: as §1
[31] = system: Rattus norvegicus; experiment: Time of occlusion after intravenous administration in rat model of FeCl3-induced carotid thrombosis; assay type: functional
Procedure, shortened: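 Rat carotid artery thrombosis induced with FeCl3. Compound given iv as a continuous infusion (µg/kg/min; vehicle 0.3% DMSO). Read-outs: incidence of occlusion, time to occlusion, thrombin time, aPTT (s) and plasma level (µM).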

SMILES	logP [1]	Cmax [2]	half-life [3]	Ratio [4]	Ki [5]	Concentration [6]	also measured
O=C(Cn1c(Cl)cnc(NCC(F)(F)c2cccc[n+]2[O-])c1=O)NCc1ccccc1OC(F)(F)F	2.34	1670 nM	3 h	0	2.4 nM	0.81 µM	
Cc1cccc(CNC(=O)Cn2c(Cl)cnc(NCC(F)(F)c3cccc[n+]3[O-])c2=O)c1	1.81	2190 nM	1.1 h	0.58	0.8 nM	0.3 µM	
COc1ccccc1CNC(=O)Cn1c(Cl)cnc(NCC(F)(F)c2cccc[n+]2[O-])c1=O	1.36		3.8 h	0.44	3 nM	0.56 µM	Cmax ([7]; 0.5 mg/kg): 2480 nM
O=C(Cn1c(Cl)cnc(NCC(F)(F)c2cccc[n+]2[O-])c1=O)NCc1cccc(Br)c1	2.11	1010 nM	3.6 h	0.14	0.19 nM	0.28 µM	
O=C(Cn1c(Cl)cnc(NCC(F)(F)c2cccc[n+]2[O-])c1=O)NCc1c(F)cccc1F	1.23	210 nM	6.2 h	3.4	0.85 nM	0.33 µM	
O=C(Cn1c(Cl)cnc(NCC(F)(F)c2cccc[n+]2[O-])c1=O)NCc1cccc(OC(F)F)c1	1.73	120 nM	4.8 h	0.54	7 nM	0.97 µM	
O=C(Cn1c(Cl)cnc(NCC(F)(F)c2cccc[n+]2[O-])c1=O)NCc1cc(F)ccc1F	Not Active	2290 nM	3.9 h	0.05	2.4 nM	0.43 µM	
O=C(Cn1c(Cl)cnc(NCC(F)(F)c2cccc[n+]2[O-])c1=O)NCc1cccc(Cl)c1	Not Active		2.6 h	0	0.26 nM	0.23 µM	Cmax ([7]; 0.5 mg/kg): 1910 nM
O=C(Cn1c(Cl)cnc(NCC(F)(F)c2cccc[n+]2[O-])c1=O)NCc1ccccc1OCC(F)(F)F	1.93	2290 nM	2.5 h	0	1.8 nM	0.58 µM	
O=C(Cn1c(Cl)cnc(NCC(F)(F)c2cccc[n+]2[O-])c1=O)NCc1ncccc1F	0.19	1780 nM	2.5 h	6.5	3.1 nM	0.54 µM	clearance [8]: 4.91 mL/min/kg; bioavailability [9]: 83%; fraction unbound [10]: 0.2; fraction unbound [11]: 0.3; half-life [12]: 2.9 h; Vd [13]: 1.13 L/kg
O=C(Cn1c(Cl)cnc(NCC(F)(F)c2cccc[n+]2[O-])c1=O)NCc1c(F)cccc1C(F)(F)F	1.89		2.4 h	0	1.3 nM	0.88 µM	Cmax ([7]; 0.7 mg/kg): 70 nM
O=C(Cn1c(Cl)cnc(NCC(F)(F)c2cccc[n+]2[O-])c1=O)NCc1cccc(Cl)c1Cl	2.14	290 nM	2.5 h	0.39	2 nM	0.88 µM	
O=C(Cn1c(Cl)cnc(NCC(F)(F)c2cccc[n+]2[O-])c1=O)NCc1ccccc1Cl	1.89	700 nM	2.9 h	0.15	2.5 nM	0.54 µM	
O=C(Cn1c(Cl)cnc(NCC(F)(F)c2cccc[n+]2[O-])c1=O)NCc1cc(Cl)ccc1Cl	2.61	110 nM	2.1 h	1.04	0.087 nM	0.39 µM	
O=C(Cn1c(Cl)cnc(NCC(F)(F)c2cccc[n+]2[O-])c1=O)NCc1ccccc1OC(F)F	1.63	2030 nM	2.8 h	0	3 nM	0.69 µM	
COc1cccc(CNC(=O)Cn2c(Cl)cnc(NCC(F)(F)c3cccc[n+]3[O-])c2=O)c1	1.31	1220 nM	2.8 h	0.71	1.2 nM	0.43 µM	
O=C(Cn1c(Cl)cnc(NCC(F)(F)c2cccc[n+]2[O-])c1=O)NCc1cc(F)ccc1C(F)(F)F	1.99	990 nM	2.8 h	0	1.7 nM	0.63 µM	
O=C(Cn1c(Cl)cnc(NCC(F)(F)c2cccc[n+]2[O-])c1=O)NCc1cccc(F)c1	Not Active		4.1 h	0.71	7.3 nM	0.86 µM	Cmax ([7]; 0.5 mg/kg): 1370 nM
O=C(Cn1c(Cl)cnc(NCC(F)(F)c2cccc[n+]2[O-])c1=O)NCc1ccccc1F	1.39	3500 nM	4.9 h			0.4 µM	Vd [14]: 0.93 L/kg; half-life [15]: 0.43 h; Cmax [16]: 1050 nM; Vd [17]: 0.49 L/kg; Vd [18]: 1.5 L/kg; clearance [19]: 19 mL/min/kg; TT [20]: 59.3 s; bioavailability [21]: 52%; bioavailability [22]: 21%; Cmax [23]: 1940 nM; clearance [24]: 43 mL/min/kg; APTT [25]: 22.6 s; half-life [26]: 6.3 h; clearance [27]: 1.55 mL/min/kg; half-life [28]: 1.1 h; bioavailability [29]: 40%; Cmax [30]: 3280 nM; TTO [31]: 15
O=C(Cn1c(Cl)cnc(NCC(F)(F)c2cccc[n+]2[O-])c1=O)NCc1ncccc1Cl	0.75		5.5 h	1.3	2.9 nM	0.47 µM	clearance [8]: 3.03 mL/min/kg; Cmax ([7]; 0.7 mg/kg): 1090 nM; fraction unbound [10]: 0.5; fraction unbound [11]: 0.59; half-life [12]: 6 h; Vd [13]: 1.17 L/kg
O=C(Cn1c(Cl)cnc(NCC(F)(F)c2cccc[n+]2[O-])c1=O)NCc1ccccc1C(F)(F)F	2.24		3.7 h	0.05	3.6 nM	0.93 µM	Cmax ([7]; 0.5 mg/kg): 1430 nM
O=C(Cn1c(Cl)cnc(NCC(F)(F)c2cccc[n+]2[O-])c1=O)NCc1c(F)ccc(F)c1F	1.42	1510 nM	3.5 h	0.04	1.1 nM	0.31 µM	
O=C(Cn1c(Cl)cnc(NCC(F)(F)c2cccc[n+]2[O-])c1=O)NCc1ccccc1	1.23	3200 nM	6.3 h	1.3	7 nM	0.94 µM	
O=C(Cn1c(Cl)cnc(NCC(F)(F)c2ccccn2)c1=O)NCc1ccccc1F		17 nM			4.8 nM	1.24 µM	
Cc1ccccc1CNC(=O)Cn1c(Cl)cnc(NCC(F)(F)c2cccc[n+]2[O-])c1=O	1.74	1760 nM	3.6 h			0.77 µM	
O=C(Cn1c(Cl)cnc(NCC(F)(F)c2ccccn2)c1=O)NCc1ncccc1F [DPOC-4088]						0.78 µM	clearance [8]: 2.2 mL/min/kg; fraction unbound [10]: 0.67; fraction unbound [11]: 0.86; half-life [12]: 4.5 h; Vd [13]: 0.62 L/kg
O=C(Cn1c(Cl)cnc(NCC(F)(F)c2cccc[n+]2[O-])c1=O)NCc1ccc(F)c(Cl)c1	1.98	420 nM	2.4 h	0	3.6 nM	0.78 µM	
CCOc1ccccc1CNC(=O)Cn1c(Cl)cnc(NCC(F)(F)c2cccc[n+]2[O-])c1=O	1.91	770 nM	1.2 h	0.08	5.2 nM	0.87 µM	
O=C(Cn1c(Cl)cnc(NCC(F)(F)c2cccc[n+]2[O-])c1=O)NCc1cc(Cl)ccc1F	Not Active	480 nM	2.1 h	0	0.16 nM	0.31 µM	
